Test results published in publication PMC5625166 (Pharmacology Research & Perspectives, 2017).
Like-named read-outs stand apart in the source and are kept apart here.

Experiments:
CYP2E1 [1] = details: acetone-induced rat microsome; ref Brady et al. 1991; cited from earlier work
CYP2E1 [2] = target: CYP2E1 (Homo sapiens, UniProt P05181); test: CYP2E1 inhibition assay; format: biochemical; details: for inhibition at 1 h: CYP2E1 baculosomes, pH 7.4, probe para-nitrophenol (p-NP); for Inhibition type: p-NP 5-100 μmol/L, inhibitor 5-200 μmol/L, goodness-of-fit; for inhibition at saturating substrate concentration: in words
Procedure, shortened: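 p-NP hydroxylation by CYP2E1 baculosomes (2 pmol/μL) in 50 mmol/L potassium phosphate, pH 7.4. p-NP at 5–100 μmol/L (five levels) and inhibitor at 5–200 μmol/L (six levels). Pre-incubated 5 min at 37°C, then NADPH added (26 mmol/L) and run 1 h at 37°C. Stopped with TCA, neutralized with NaOH, absorbance read at 535 nm. Activity normalized to vehicle. IC50, Km/Vmax and Ki/inhibition type fitted by nonlinear regression; four replicates.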

[3] = Preliminary toxicity / cell death of DAS analogs; format: cell-based; details: 200 μmol/L, 6 days of treatment, unpublished
[4] = 100 μmol/L p-NP, mean ± SE, four replicates
[5] = competitive inhibition, mean ± SE, four replicates
[6] = K i, noncompetitive inhibition, mean ± SE, four replicates
[7] = K i, uncompetitive inhibition, mean ± SE, four replicates

CYP2E1 (Homo sapiens, UniProt P05181), sequence (P05181 whole entry): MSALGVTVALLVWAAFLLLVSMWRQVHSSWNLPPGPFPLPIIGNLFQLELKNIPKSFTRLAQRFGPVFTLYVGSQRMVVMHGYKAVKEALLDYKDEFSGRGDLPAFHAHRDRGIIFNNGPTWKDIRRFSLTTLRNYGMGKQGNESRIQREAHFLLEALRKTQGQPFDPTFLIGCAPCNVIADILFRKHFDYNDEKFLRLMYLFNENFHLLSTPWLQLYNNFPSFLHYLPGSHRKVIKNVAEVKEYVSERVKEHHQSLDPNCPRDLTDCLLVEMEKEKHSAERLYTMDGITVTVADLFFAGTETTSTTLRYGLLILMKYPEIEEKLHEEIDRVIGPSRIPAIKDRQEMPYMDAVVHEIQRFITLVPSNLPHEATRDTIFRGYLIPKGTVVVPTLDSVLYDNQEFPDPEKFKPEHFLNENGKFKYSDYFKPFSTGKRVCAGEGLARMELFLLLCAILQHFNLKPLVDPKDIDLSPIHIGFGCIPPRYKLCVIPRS

C=CCSCC=C [Diallyl sulfide (DAS), Diallyl sulfide, reference compound]
Inhibition type (CYP2E1 [1]): competitive inhibition | IC50 (CYP2E1 [2]): 17.3 ± 1.1 µM | inhibition at 1 h (CYP2E1 [2]): 97% | Ki (CYP2E1 [2]; K i, competitive inhibition, mean ± SE, four replicates): 6.3 ± 1 µM | Inhibition type (CYP2E1 [2]): Competitive | Inhibition type (CYP2E1 [2]; listed as DAS): competitive inhibition kinetics

C=CCSC [Allyl methyl sulfide (AMS), allyl methyl sulfide]
Maximal inhibition (%) (CYP2E1 [2]): 100% | IC50 (CYP2E1 [2]; [4]): 11.4 ± 1.1 µM | IC50 (CYP2E1 [2]; 100 μmol/L p-NP, mean ± SE, four replicates, listed as AMS): 11.4 ± 1.1 µM | Ki (CYP2E1 [2]; [5]): 4.4 ± 0.9 µM | inhibition at saturating substrate concentration (CYP2E1 [2]): complete inhibition | Inhibition type (CYP2E1 [2]): Competitive

C=CCCCCN [5‐hexen‐1‐amine (5, 1 HA), 5‐hexen‐1‐amine]
IC50 (CYP2E1 [2]): 74.7 ± 1.2 µM | inhibition at 1 h (CYP2E1 [2]): 75% | Ki (CYP2E1 [2]; [6]): ~10.5 µM | Ki (CYP2E1 [2]; [7]): ~7.3 µM

C=CCOCCN [2‐(prop‐2‐en‐1‐yloxy) ethan‐1‐amine]
IC50 (CYP2E1 [2]): 43.7 ± 1.4 µM | inhibition at 1 h (CYP2E1 [2]): 71% | Ki (CYP2E1 [2]; [6]): 34.1 ± 3.3 µM | Ki (CYP2E1 [2]; [7]): 19.3 ± 2.3 µM

C=CCOCC(N)=O [2‐prop‐2‐enoxyacetamide (PEXA), 2‐prop‐2‐enoxyacetamide]
IC50 (CYP2E1 [2]): 91.4 ± 1.6 µM | inhibition at 1 h (CYP2E1 [2]): 20% | Ki (CYP2E1 [2]; [6]): 363 ± 64 µM | Ki (CYP2E1 [2]; [7]): 246 ± 47 µM

c1ccsc1 [Thiophene (TP), thiophene]
toxicity [3]: did not show any significant toxicities | Maximal inhibition (%) (CYP2E1 [2]): 98% | IC50 (CYP2E1 [2]; [4]): 19.4 ± 1.1 µM | Ki (CYP2E1 [2]; [5]): 7.7 ± 1.2 µM | inhibition at saturating substrate concentration (CYP2E1 [2]): complete inhibition | Inhibition type (CYP2E1 [2]): Competitive
